Results: ChEMBL document CHEMBL1140214, “Antitumor activity of new substituted 3-(5-imidazo[2,1-b]thiazolylmethylene)-2-indolinones and 3-(5-imidazo[2,1-b]thiadiazolylmethylene)-2-indolinones: selectivity against colon tumor cells and effect on cell cycle-related events” (2008)

Key:
Melanoma cell = test: Antitumor activity against human Melanoma cells after 48 hrs by SRB assay; assay type: functional; conditions: for CC50: read-out: pLC50 (the source's name) (converted); for TGI: read-out: pTGI (converted)
Summary of the method: (§1)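 NCI 60-cell panel two-stage screen: a single-dose pass at 10^-5 M, then five-dose testing for active compounds. Compounds were dissolved in DMSO and tested at five 10-fold dilutions, the highest 10^-4 M (10^-3 M in some cases). Results are given as the negative log molar concentration at three end points: pGI50, pTGI (total growth inhibition) and pLC50. Means are panel-subtype averages.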

[1] = Antitumor activity against human CNS cancer cells after 48 hrs by SRB assay; assay type: functional, Cancer cell lines; conditions: for TGI: read-out: pTGI (converted); summary of the method: as §1
[2] = Antitumor activity against human ovarian cancer cells after 48 hrs by SRB assay; assay type: functional, Cancer cell lines; conditions: for GI50 / LC50 (concentration killing 50% of cells) / TGI: Homo sapiens, Cancer cell lines, 48 h; for TGI: read-out: pTGI (converted); summary of the method: as §1
[3] = Antitumor activity against human renal cancer cells after 48 hrs by SRB assay; assay type: functional, Cancer cell lines; conditions: for GI50 / LC50 (concentration killing 50% of cells) / TGI: Homo sapiens, Cancer cell lines, 48 h; for TGI: read-out: pTGI (converted); summary of the method: as §1
Leukemia cell = test: Antitumor activity against human Leukemia cells after 48 hrs by SRB assay; assay type: functional; conditions: for GI50 / LC50 (concentration killing 50% of cells) / TGI: Homo sapiens, Leukemia cell, 48 h; for TGI: read-out: pTGI (converted); summary of the method: as §1
[4] = Antitumor activity against human Breast cancer cells after 48 hrs by SRB assay; assay type: functional, Cancer cell lines; conditions: for GI50 / LC50 / TGI: Homo sapiens, Cancer cell lines, 48 h; for TGI: read-out: pTGI (converted); summary of the method: as §1
NSCLC = test: Antitumor activity against human NSCLC cells after 48 hrs by SRB assay; assay type: functional; conditions: for GI50 / LC50 / TGI: Homo sapiens, NSCLC, 48 h; for TGI: read-out: pTGI (converted); summary of the method: as §1
[5] = Antitumor activity against human Colon cancer cells after 48 hrs by SRB assay; assay type: functional, Cancer cell lines; conditions: for GI50 / TGI / LC50 (50% lethal concentration): Homo sapiens, Cancer cell lines, 48 h; for TGI: read-out: pTGI (converted); summary of the method: as §1
[6] = Antitumor activity against human prostate cancer cells after 48 hrs by SRB assay; assay type: functional, Cancer cell lines; conditions: for GI50 / LC50 / TGI: Homo sapiens, Cancer cell lines, 48 h; for TGI: read-out: pTGI (converted); summary of the method: as §1
[7] = Homo sapiens, Melanoma cell, 48 h, read-out: pGI50 (converted)
[8] = Homo sapiens, Melanoma cell, 48 h
[9] = Homo sapiens, Cancer cell lines, 48 h
[10] = Homo sapiens, Cancer cell lines, 48 h, read-out: pGI50 (converted)

| Structure (SMILES) | GI50 (Melanoma cell) | GI50 (Melanoma cell; [7]) | TGI (Melanoma cell; [8]) | GI50 [1] | GI50 [1, 10] | GI [2] | GI50 [2] | TGI [2] | GI [3] | GI50 [3] | TGI [3] | GI (Leukemia cell) | GI50 (Leukemia cell) | TGI (Leukemia cell) | GI [4] | GI50 [4] | GI (NSCLC) | GI50 (NSCLC) | TGI (NSCLC) | GI [5] | also measured |
| --- | --- | --- | --- | --- | --- | --- | --- | --- | --- | --- | --- | --- | --- | --- | --- | --- | --- | --- | --- | --- | --- |
| Cc1cn2c(/C=C3/C(=O)Nc4ccc(O)cc43)c(-c3ccc(Cl)cc3)nc2s1 | 15.14 µM | 15.1 µM | 57.5 µM | 13.18 µM | 13.2 µM | 13.8 µM | 13.8 µM | 44.7 µM | 15.14 µM | 15.1 µM | 50.1 µM | 12.59 µM | 12.6 µM | 38.9 µM | 15.85 µM | 15.8 µM | 16.6 µM | 16.6 µM | 55 µM | 24.55 µM | CC50 (Melanoma cell; [8]): 89.1 µM; LC50 [1, 9]: 81.3 µM; TGI [1, 9]: 35.5 µM; LC50 (concentration killing 50% of cells) [2]: 89.1 µM; LC50 (concentration killing 50% of cells) [3]: 87.1 µM; LC50 (concentration killing 50% of cells) (Leukemia cell): 95.5 µM; LC50 [4]: 95.5 µM; TGI [4]: 56.2 µM; LC50 (NSCLC): 91.2 µM; GI50 [5]: 24.5 µM; TGI [5]: 75.9 µM; GI [6]: 15.14 µM; GI50 [6]: 15.1 µM; LC50 [6]: 79.4 µM; TGI [6]: 50.1 µM |
| Cc1cn2c(/C=C3/C(=O)Nc4ccccc43)c(-c3ccc(Cl)cc3)nc2s1 | 9.55 µM | 9.55 µM | 19.1 µM | 6.76 µM | 6.76 µM | 10 µM | 10 µM | 20.4 µM | 3.31 µM | 3.31 µM | 18.6 µM | 18.2 µM | 18.2 µM | 44.7 µM | 6.46 µM | 6.46 µM | 8.13 µM | 8.13 µM | 17.8 µM | 10.23 µM | CC50 (Melanoma cell; [8]): 32.4 µM; LC50 [1, 9]: 30.2 µM; TGI [1, 9]: 15.1 µM; LC50 (concentration killing 50% of cells) [2]: 39.8 µM; LC50 (concentration killing 50% of cells) [3]: 33.1 µM; LC50 [4]: 35.5 µM; TGI [4]: 17.8 µM; LC50 (NSCLC): 38 µM; GI50 [5]: 10.2 µM; LC50 (50% lethal concentration) [5]: 38.9 µM; TGI [5]: 21.4 µM; GI [6]: 9.77 µM; GI50 [6]: 9.77 µM; LC50 [6]: 28.8 µM; TGI [6]: 17 µM |
| COc1ccc(OC)c(-c2nc3sccn3c2/C=C2/C(=O)N(C)c3ccccc32)c1 | 19.5 µM | 19.5 µM | 47.9 µM | 21.38 µM | 21.4 µM | 29.51 µM | 29.5 µM | 81.3 µM | 27.54 µM | 27.5 µM | 72.4 µM | 7.41 µM | 7.41 µM | 44.7 µM | 15.85 µM | 15.8 µM | 26.92 µM | 26.9 µM | 74.1 µM | 23.44 µM | CC50 (Melanoma cell; [8]): 87.1 µM; LC50 [1, 9]: 97.7 µM; TGI [1, 9]: 57.5 µM; LC50 (concentration killing 50% of cells) (Leukemia cell): 97.7 µM; TGI [4]: 53.7 µM; GI50 [5]: 23.4 µM; LC50 (50% lethal concentration) [5]: 95.5 µM; TGI [5]: 67.6 µM; GI [6]: 25.12 µM; GI50 [6]: 25.1 µM; TGI [6]: 91.2 µM |
| COc1ccc2c(c1)/C(=C\c1c(-c3ccc(C)cc3)nc3sc(C)cn13)C(=O)N2 | 16.22 µM | 16.2 µM | 55 µM | 14.45 µM | 14.5 µM | 18.2 µM | 18.2 µM | 97.7 µM | 13.18 µM | 13.2 µM | 67.6 µM | 4.07 µM | 4.07 µM | 51.3 µM | 12.88 µM | 12.9 µM | 14.45 µM | 14.5 µM | 77.6 µM | 12.88 µM | GI50 [5]: 12.9 µM; TGI [5]: 66.1 µM; GI [6]: 4.68 µM; GI50 [6]: 4.68 µM |
| Cc1ccc(-c2nc3sc(C)cn3c2/C=C2/C(=O)Nc3ccc(Cl)cc32)cc1 | 14.79 µM | 14.8 µM | 31.6 µM | 6.61 µM | 6.61 µM | 14.45 µM | 14.5 µM | 34.7 µM | 12.59 µM | 12.6 µM | 32.4 µM | 22.91 µM | 22.9 µM | 72.4 µM | 12.59 µM | 12.6 µM | 13.49 µM | 13.5 µM | 37.2 µM | 18.62 µM | CC50 (Melanoma cell; [8]): 66.1 µM; LC50 [1, 9]: 55 µM; TGI [1, 9]: 20.4 µM; LC50 (concentration killing 50% of cells) [2]: 74.1 µM; LC50 (concentration killing 50% of cells) [3]: 64.6 µM; LC50 [4]: 75.9 µM; TGI [4]: 38.9 µM; LC50 (NSCLC): 69.2 µM; GI50 [5]: 18.6 µM; LC50 (50% lethal concentration) [5]: 79.4 µM; TGI [5]: 43.7 µM; GI [6]: 22.39 µM; GI50 [6]: 22.4 µM; TGI [6]: 55 µM |
| COc1ccc2c(c1)/C(=C\c1c(-c3cc(OC)ccc3OC)nc3sc(C)cn13)C(=O)N2C | 25.12 µM | 25.1 µM | 56.2 µM | 23.99 µM | 24 µM | 25.7 µM | 25.7 µM | 91.2 µM | 30.9 µM | 30.9 µM | 97.7 µM | 15.85 µM | 15.8 µM | 63.1 µM | 28.84 µM | 28.8 µM | 28.84 µM | 28.8 µM | 89.1 µM | 33.11 µM | TGI [1, 9]: 74.1 µM; TGI [4]: 95.5 µM; GI50 [5]: 33.1 µM; TGI [5]: 81.3 µM; GI [6]: 30.9 µM; GI50 [6]: 30.9 µM; TGI [6]: 97.7 µM |
